As usually defined, the inhibition is the change of the read-out against control, counted positive when it falls. The IC50 is the concentration that inhibits the measured activity by half.

Results on 26 compounds are retold here after ChEMBL document CHEMBL1153852, “Steroidal lactones as inhibitors of 17beta-hydroxysteroid dehydrogenase type 5: chemical synthesis, enzyme inhibitory activity, and assessment of estrogenic and androgenic activities” (Eur J Med Chem, 2009).

The target of experiment [1] is T1, Aldo-keto reductase family 1 member C3 (Homo sapiens) (UniProt P42330).
T1 sequence (whole entry): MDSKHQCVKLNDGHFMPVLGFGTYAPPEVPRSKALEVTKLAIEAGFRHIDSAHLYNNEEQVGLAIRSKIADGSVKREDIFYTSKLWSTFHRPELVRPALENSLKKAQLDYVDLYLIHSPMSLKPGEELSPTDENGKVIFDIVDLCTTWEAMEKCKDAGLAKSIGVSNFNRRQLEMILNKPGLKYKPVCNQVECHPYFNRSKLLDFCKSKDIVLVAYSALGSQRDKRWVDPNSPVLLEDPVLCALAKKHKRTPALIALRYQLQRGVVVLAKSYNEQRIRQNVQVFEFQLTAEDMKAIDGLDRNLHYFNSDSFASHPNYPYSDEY
As to the kind of experiment: Inhibition of human 17beta-HSD5 expressed in HEK293 cells assessed as enzyme-mediated transformation of [14C]-4-androstene-3,17-dione in to [14C]-testosterone at 0.3 uM after 18 hrs. It counts as cell-based. The method, boiled down: (§1)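 Intact HEK-293 cells stably over-expressing human 17β-HSD5, in freshly changed culture medium. [14C]-4-androstene-3,17-dione is added at 100 nM with inhibitor from an ethanolic solution; controls get ethanol only. After 18 h the conversion to [14C]-T is measured.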

Experiment [2] addresses T1, Aldo-keto reductase family 1 member C3 (Homo sapiens). The experiment in a line: Inhibition of human 17beta-HSD5 expressed in HEK293 cells assessed as enzyme-mediated transformation of [14C]-4-androstene-3,17-dione in to [14C]-testosterone at 3 uM after 18 hrs. It counts as cell-based. The method, boiled down:
as §1

Experiment [3] deals with T2, Aldo-keto reductase family 1 member C3 (Homo sapiens, UniProt P42330).
T2 sequence (P42330 whole entry): T1 sequence (whole entry)
As to the kind of experiment: Inhibition of human 17beta-HSD5 expressed in HEK293 cells assessed as enzyme-mediated transformation of [14C]-4-androstene-3,17-dione in to [14C]-testosterone after 18 hrs. It counts as cell-based. The method, boiled down:
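Intact HEK-293 cells stably over-expressing human 17β-HSD5, in fresh culture medium. [14C]-4-androstene-3,17-dione 0.1 μM with inhibitor added in ethanol (ethanol alone as control), 18 h.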

In experiment [4] the target is T3, 17-beta-hydroxysteroid dehydrogenase type 2 (Homo sapiens) (UniProt P37059).
T3 sequence (whole entry): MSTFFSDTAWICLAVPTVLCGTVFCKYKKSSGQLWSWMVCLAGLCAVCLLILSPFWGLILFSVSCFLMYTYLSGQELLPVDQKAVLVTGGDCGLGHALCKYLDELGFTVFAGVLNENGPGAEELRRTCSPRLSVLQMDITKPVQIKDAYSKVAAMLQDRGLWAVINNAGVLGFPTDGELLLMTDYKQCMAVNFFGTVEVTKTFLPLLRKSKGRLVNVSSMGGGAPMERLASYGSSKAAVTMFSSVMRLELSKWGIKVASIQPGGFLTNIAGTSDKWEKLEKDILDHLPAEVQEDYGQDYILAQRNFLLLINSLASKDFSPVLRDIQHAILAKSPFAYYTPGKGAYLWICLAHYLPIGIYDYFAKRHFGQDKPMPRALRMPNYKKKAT
As to the kind of experiment: Inhibition of human 17beta-HSD2 expressed in HEK293 cells assessed as enzyme-mediated transformation of [14C]-testosterone in to [14C]-4-androstene-3,17-dione at 0.1 uM. It counts as cell-based.

Experiment [5] deals with T4, 17-beta-hydroxysteroid dehydrogenase type 3 (Homo sapiens) (UniProt P37058).
T4 sequence (whole entry): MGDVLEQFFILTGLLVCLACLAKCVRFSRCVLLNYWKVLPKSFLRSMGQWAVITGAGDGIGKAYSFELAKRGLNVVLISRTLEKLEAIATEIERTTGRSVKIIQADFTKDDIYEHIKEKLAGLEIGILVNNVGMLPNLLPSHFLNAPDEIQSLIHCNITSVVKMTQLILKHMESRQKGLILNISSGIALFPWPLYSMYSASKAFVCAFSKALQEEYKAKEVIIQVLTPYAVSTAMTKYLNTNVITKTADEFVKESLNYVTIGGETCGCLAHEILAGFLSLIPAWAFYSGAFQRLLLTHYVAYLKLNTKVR
As to the kind of experiment: Inhibition of human 17beta-HSD3 expressed in HEK293 cells assessed as enzyme-mediated transformation of [14C]-4-androstene-3,17-dione in to [14C]-testosterone at 0.1 uM. It counts as cell-based.

Experiment [6] addresses T3, 17-beta-hydroxysteroid dehydrogenase type 2 (Homo sapiens). As to the kind of experiment: Inhibition of human 17beta-HSD2 expressed in HEK293 cells assessed as enzyme-mediated transformation of [14C]-testosterone in to [14C]-4-androstene-3,17-dione at 1 uM. It counts as cell-based.
The target in experiment [7] is T4, 17-beta-hydroxysteroid dehydrogenase type 3 (Homo sapiens). As to the kind of experiment: Inhibition of human 17beta-HSD3 expressed in HEK293 cells assessed as enzyme-mediated transformation of [14C]-4-androstene-3,17-dione in to [14C]-testosterone at 1 uM. It counts as cell-based.
For experiment [8], the target named is T5, Progesterone receptor (Rattus norvegicus) (UniProt Q63449).
T5 sequence (whole entry): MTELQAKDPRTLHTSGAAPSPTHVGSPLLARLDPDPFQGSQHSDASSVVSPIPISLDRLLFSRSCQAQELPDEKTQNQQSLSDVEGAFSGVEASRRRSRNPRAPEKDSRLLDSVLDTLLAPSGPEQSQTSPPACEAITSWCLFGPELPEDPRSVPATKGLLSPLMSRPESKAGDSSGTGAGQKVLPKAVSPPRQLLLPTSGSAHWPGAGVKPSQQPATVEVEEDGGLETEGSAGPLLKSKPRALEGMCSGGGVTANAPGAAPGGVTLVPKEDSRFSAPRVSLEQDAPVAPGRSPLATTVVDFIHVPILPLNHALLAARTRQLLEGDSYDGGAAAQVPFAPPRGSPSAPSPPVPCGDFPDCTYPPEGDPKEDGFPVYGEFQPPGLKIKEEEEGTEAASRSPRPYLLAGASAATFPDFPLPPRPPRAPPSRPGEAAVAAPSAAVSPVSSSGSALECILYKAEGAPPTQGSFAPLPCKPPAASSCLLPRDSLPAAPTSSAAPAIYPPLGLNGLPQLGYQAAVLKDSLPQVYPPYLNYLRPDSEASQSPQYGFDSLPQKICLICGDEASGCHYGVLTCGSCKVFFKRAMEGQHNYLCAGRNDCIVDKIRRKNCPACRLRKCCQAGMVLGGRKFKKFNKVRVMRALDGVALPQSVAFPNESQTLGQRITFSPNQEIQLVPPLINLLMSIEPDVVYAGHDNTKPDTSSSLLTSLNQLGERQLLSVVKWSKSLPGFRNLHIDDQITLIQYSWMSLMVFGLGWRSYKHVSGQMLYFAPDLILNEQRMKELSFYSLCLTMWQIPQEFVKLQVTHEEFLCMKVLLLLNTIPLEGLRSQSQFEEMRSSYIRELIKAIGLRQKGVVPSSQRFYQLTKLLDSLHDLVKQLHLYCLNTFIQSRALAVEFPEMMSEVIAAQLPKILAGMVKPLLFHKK
As to the kind of experiment: Binding affinity to rat uterus progesterone receptor at 0.01 uM.

Active and inactive are the calls of the source. The calls are words filed in the database; no cut-off is given here.

Take `CC(=O)S[C@@H]1CC2=CC(=O)CC[C@]2(C)[C@H]2CC[C@@]3(C)[C@@H](CC[C@@]34CCC(=O)O4)[C@H]12`: the inhibition in experiment [1] was 27%; in experiment [2], 57%.
As for `C[C@]12CCC(=O)CC1CC[C@@H]1[C@@H]2CC[C@@]2(C)[C@H]1CC[C@@]21CCC(=O)O1` (stereo partly drawn), the inhibition in experiment [1] was determined as 15%; in experiment [2], 63%.
With `COC1CC[C@@]2(CC[C@H]3[C@@H]4CCc5cc(O)ccc5[C@H]4CC[C@@]32C)O1` (stereo in doubt; 7), the inhibition in experiment [1] came to 0%; in experiment [2], 4%.
Regarding `CC1CC(=O)O[C@]2(CC[C@H]3[C@@H]4CCc5cc(O)ccc5[C@H]4CC[C@@]32C)C1` (mixture of isomers), the values for the inhibition in experiment [1] and in experiment [2] were 88% and 94%, respectively. The IC50 in experiment [3] was determined as 19 nM.
The matching figures for `C[C@]12CC[C@@H]3c4ccc(O)cc4CC[C@H]3[C@@H]1CC[C@@]21CC=CC(=O)O1`: 79%, 92% and 49 nM.
On to `C[C@]12CC[C@@H]3c4ccc(O)cc4CC[C@H]3[C@@H]1CC[C@@]21CCC(O)O1` (mixture of isomers), for which the figures for the inhibition in experiment [1] and in experiment [2] were 19% and 61%, respectively.
On the same counts, the results for `C[C@]12CCC(=O)C=C1CC[C@@H]1[C@@H]2CC[C@@]2(C)[C@H]1CC[C@@]21CCC(=O)O1` are 19% and 61%.
As to `C[C@]12CC[C@@H]3c4ccc(O)cc4CC[C@H]3[C@@H]1CC[C@@]21CCCC(=O)O1`, the inhibition in experiment [1] is 92%; in experiment [5] it was 25%; in experiment [2], 95%; in experiment [7], 34%. For the same compound, in experiment [3], the IC50 was 20 nM. The result in experiment [4] and in experiment [6] was Active.
In the case of `C[C@]12CC[C@@H]3c4ccc(O)cc4CC[C@H]3[C@@H]1C[C@@H]1CCCC(=O)O[C@@H]12`, the inhibition in experiment [1] worked out at 70%; in experiment [2], 91%. Moreover, in experiment [3], the IC50 amounted to 66 nM.
Regarding `C=CCC1CC[C@@]2(CC[C@H]3[C@@H]4CCc5cc(O)ccc5[C@H]4CC[C@@]32C)OC1=O` (mixture of isomers), the figures for the inhibition in experiment [1] and in experiment [2] were 68% and 91%, respectively. The IC50 in experiment [3] was 107 nM.
As for `C[C@@H]1C[C@H]2[C@@H]3CCC4=CC(=O)C=C[C@]4(C)[C@@]3(F)[C@@H](O)C[C@]2(C)[C@@]1(O)C(=O)CO`, the Activity in experiment [8] was found to be 0%.
In the case of `C[C@]12CC[C@@H]3c4ccc(O)cc4CC[C@H]3[C@@H]1C[C@H]1CCC(=O)O[C@H]12`, the figures for the inhibition in experiment [1] and in experiment [2] were 6% and 52%, respectively.
The matching figures for `COC1CC[C@@]2(CC[C@H]3[C@@H]4CCc5cc(O)ccc5[C@H]4CC[C@@]32C)O1` (stereo in doubt; 8): 0% and 16%.
`C[C@]12CCC(=O)C[C@@H]1CC[C@@H]1[C@@H]2CC[C@]2(C)[C@@H](O)CC[C@@H]12` displayed an Activity in experiment [8] of 3%.
`C[C@]12CC[C@@H]3c4ccc(O)cc4CC[C@H]3[C@@H]1CC[C@]21CCC(=O)O1`: the inhibition in experiment [1] was 22%; in experiment [2], 45%.
Regarding `C[C@]12CCC3(CCC(=O)O3)CC1CC[C@@H]1[C@@H]2CC[C@@]2(C)[C@H]1CC[C@@]21CCC(=O)O1` (stereo partly drawn), the inhibition in experiment [1] came out at 7%; in experiment [2], 29%.
Turning to `CC1CC[C@@]2(CC[C@H]3[C@@H]4CCc5cc(O)ccc5[C@H]4CC[C@@]32C)OC1=O` (mixture of isomers), the inhibition in experiment [1] is 93%; in experiment [2], 94%. Further, the IC50 in experiment [3] amounted to 16 nM. Moreover, the outcome in experiment [4] and in experiment [6] was Active.
Take `C[C@]12CC[C@@H]3c4ccc(O)cc4CC[C@H]3[C@@H]1CC[C@@]21CCC(=O)O1`: the results for the inhibition in experiment [1] and in experiment [2] were 47% and 79%, respectively.
The matching figures for `C[C@]12CCC(=O)CC1C(=O)C[C@@H]1[C@@H]2CC[C@@]2(C)[C@H]1CC[C@@]21CCC(=O)O1` (stereo partly drawn): 14% and 45%.
For the compound `C[C@]12CCC(=O)C=C1CC[C@@H]1[C@@H]2CC[C@]2(C)C(=O)CC[C@@H]12`, the results for the inhibition in experiment [1] and in experiment [2] were 21% and 45%, respectively.
On the same counts, the results for `CCCC1CC[C@@]2(CC[C@H]3[C@@H]4CCc5cc(O)ccc5[C@H]4CC[C@@]32C)OC1=O` (mixture of isomers) are 41% and 83%.
Consider `COC(=O)C1CC[C@@]2(CC[C@H]3[C@@H]4CCc5cc(O)ccc5[C@H]4CC[C@@]32C)OC1=O` (mixture of isomers), for which the inhibition in experiment [1] amounted to 78%; in experiment [2], 92%. The IC50 in experiment [3] is 72 nM.
Regarding `C[C@]12CC[C@@H]3c4ccc(O)cc4CC[C@H]3[C@@H]1C[C@@H]1CCC(=O)O[C@@H]12`, the inhibition turned out to be 55% in experiment [1] and 85% in experiment [2].
On the same counts, the results for `C[C@]12CC[C@@H]3c4ccc(O)cc4CC[C@H]3[C@@H]1C[C@@H]1CC(=O)O[C@@H]12` are 30% and 62%.
Turning to `C[C@]12CC[C@@H]3c4ccc(O)cc4CC[C@H]3[C@@H]1CC[C@@]21CCCCC(=O)O1`, the inhibition in experiment [1] turned out to be 90%; in experiment [2], 93%. The IC50 in experiment [3] stood at 42 nM.
Take `C[C@]12CC[C@@H]3c4ccc(O)cc4CC[C@H]3[C@@H]1CC[C@@H]2O`: the Activity in experiment [8] was 6%.
